Source: ChEMBL document CHEMBL1145175, “Investigations on the effects of basic side chains on the hormonal profile of (4R,5S)/(4S,5R)-4,5-bis(4-hydroxyphenyl)-2-imidazolines” (J Med Chem, 2005)
pEC50, pIC50: −log10 of the molar value.

How the values were obtained:
Estrogen receptor beta [1] = molecular target: T1, Estrogen receptor beta (Homo sapiens, UniProt Q92731); experiment: Effective concentration against estrogen receptor beta of […]
Summary of the method: (§1)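 U-2 OS cells grown in charcoal-treated FCS medium were transiently co-transfected with pSG5-ERβ FL (0.05 µg) and (ERE)2luc+ reporter (5 µg) using Fugene6, then pooled and reseeded. Compounds were added at 10^-5 to 10^-10 M in 0.1% DMSO for 21 h. Luciferase RLU was normalised to crystal-violet cell mass, in triplicate, and expressed as % of the E2 plateau.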

Estrogen receptor beta [2] = molecular target: T1, Estrogen receptor beta; experiment: Percent inhibition of 0.30 nM estradiol activity on estrogen receptor beta in U-2 OS cells at 10 uM
Estrogen receptor beta [3] = molecular target: T1, Estrogen receptor beta; experiment: Percent activation of estrogen receptor beta in luciferase assay at 10 uM; summary of the method: as §1
Estrogen receptor beta [4] = molecular target: T1, Estrogen receptor beta; experiment: Inhibition of estrogen receptor beta in […] at 10 uM; assay type: cell-based
Summary of the method: (§2)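 Antagonist mode used U-2 OS cells transiently co-transfected with pSG5-ERβ FL and (ERE)2luc+ in charcoal-stripped medium. Compounds at 10^-5 to 10^-13 M were co-incubated with E2 at 3.0 × 10^-10 M for 21 h. Luciferase luminescence was normalised to crystal-violet cell mass, in triplicate, and reported as % inhibition of the E2 signal.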

Estrogen receptor [5] = molecular target: T2, Estrogen receptor (Homo sapiens, UniProt P03372); experiment: Effective concentration against estrogen receptor alpha of MCF-7-2a cells
T2 sequence (P03372 whole entry): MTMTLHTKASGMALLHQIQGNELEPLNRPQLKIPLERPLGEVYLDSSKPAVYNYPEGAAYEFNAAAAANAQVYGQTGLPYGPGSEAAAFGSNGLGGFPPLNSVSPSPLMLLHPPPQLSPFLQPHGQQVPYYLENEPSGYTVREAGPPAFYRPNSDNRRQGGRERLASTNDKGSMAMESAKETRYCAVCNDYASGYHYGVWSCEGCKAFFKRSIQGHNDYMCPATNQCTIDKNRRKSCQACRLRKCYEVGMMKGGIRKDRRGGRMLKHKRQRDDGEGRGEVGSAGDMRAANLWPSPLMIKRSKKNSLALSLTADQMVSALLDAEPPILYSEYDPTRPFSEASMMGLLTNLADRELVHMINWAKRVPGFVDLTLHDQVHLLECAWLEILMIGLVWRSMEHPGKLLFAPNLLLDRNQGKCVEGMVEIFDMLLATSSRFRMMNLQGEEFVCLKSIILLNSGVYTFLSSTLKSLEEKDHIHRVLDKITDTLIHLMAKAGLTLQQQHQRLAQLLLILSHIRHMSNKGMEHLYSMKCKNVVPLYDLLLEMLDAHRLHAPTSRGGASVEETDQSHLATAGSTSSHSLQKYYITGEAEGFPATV

Estrogen receptor beta [6] = molecular target: T1, Estrogen receptor beta; experiment: Percent inhibition of 0.30 nM estradiol activity on estrogen receptor beta in MCF-7-2a cells at 10 uM; assay type: cell-based; details: in the assay text read “U-2 OS cells” for “MCF-7-2a cells”; summary of the method: as §2
Estrogen receptor [7] = molecular target: T2, Estrogen receptor; experiment: Inhibition of estrogen receptor alpha in MCF-7-2a cells at 10 uM; assay type: cell-based
Estrogen receptor beta [8] = molecular target: T1, Estrogen receptor beta; experiment: Inhibition of estrogen receptor beta at 10 uM

T1 sequence (Q92731 whole entry): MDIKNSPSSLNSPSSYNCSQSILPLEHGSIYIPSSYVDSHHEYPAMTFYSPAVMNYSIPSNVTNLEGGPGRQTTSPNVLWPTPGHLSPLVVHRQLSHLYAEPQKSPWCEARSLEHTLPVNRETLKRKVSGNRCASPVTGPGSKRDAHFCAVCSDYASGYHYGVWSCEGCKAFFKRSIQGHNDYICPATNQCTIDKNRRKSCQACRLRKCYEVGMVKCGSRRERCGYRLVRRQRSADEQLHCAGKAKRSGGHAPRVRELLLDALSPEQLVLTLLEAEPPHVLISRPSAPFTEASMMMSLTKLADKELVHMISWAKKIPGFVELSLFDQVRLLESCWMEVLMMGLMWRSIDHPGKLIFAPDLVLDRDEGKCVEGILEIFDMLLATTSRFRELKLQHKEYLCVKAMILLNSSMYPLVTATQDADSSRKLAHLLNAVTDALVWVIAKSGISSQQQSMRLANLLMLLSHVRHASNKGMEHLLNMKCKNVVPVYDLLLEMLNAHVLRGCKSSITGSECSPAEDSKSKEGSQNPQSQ

SMILES | pEC50 (Estrogen receptor beta [1]) | inhibition (Estrogen receptor beta [2]) | Activation (Estrogen receptor beta [3]) | pIC50 (Estrogen receptor beta [4]) | pEC50 (Estrogen receptor [5]) | inhibition (Estrogen receptor beta [6]) | pIC50 (Estrogen receptor [7]) | pIC50 (Estrogen receptor beta [8])
CCC1=N[C@H](c2ccc(OCCN3CCCCC3)cc2Cl)[C@H](c2ccc(O)cc2Cl)N1 | 5.55 | 75% | 92% | 5.22 |  |  |  | 
CN(C)CCOc1ccc([C@H]2N=CN[C@H]2c2ccc(O)cc2Cl)c(Cl)c1 |  |  | 75% |  |  | 4% |  | 
CCC1=N[C@H](c2ccc(OCCN3CCCCC3)cc2)[C@H](c2ccc(O)cc2)N1 | 6.30 | 57% | 95% |  |  |  | 7.42 | 5.05
Oc1ccc([C@@H]2N=CN[C@@H]2c2ccc(OCCN3CCCCC3)cc2Cl)c(Cl)c1 | 6.22 |  | 60% |  | 5.77 | 0% |  | 
Oc1cc(Cl)c([C@@H]2N=CN[C@@H]2c2ccc(OCCN3CCCCC3)cc2Cl)c(Cl)c1 | 6.40 |  | 103% |  | 7.07 | 0% |  | 
Oc1ccc([C@@H]2N=CN[C@@H]2c2ccc(OCCN3CCCC3)cc2Cl)c(Cl)c1 | 6.33 |  | 105% |  | 5.74 | 30% |  | 

Second part, the compound after the results:

pEC50 (Estrogen receptor beta [1]) | inhibition (Estrogen receptor beta [2]) | Activation (Estrogen receptor beta [3]) | pIC50 (Estrogen receptor beta [4]) | pEC50 (Estrogen receptor [5]) | inhibition (Estrogen receptor beta [6]) | pIC50 (Estrogen receptor [7]) | pIC50 (Estrogen receptor beta [8]) | SMILES
 |  | 36% |  | 5.46 | 0% |  |  | CN(C)CCOc1ccc([C@H]2N=CN[C@H]2c2ccc(O)cc2)cc1
 |  | 26% |  |  | 12% |  |  | Oc1ccc([C@@H]2N=CN[C@@H]2c2ccc(OCCN3CCCCC3)cc2)cc1
5.45 |  |  |  | 5.82 |  |  |  | CN(C)CCOc1ccc([C@H]2NC=N[C@H]2c2ccc(O)cc2Cl)c(Cl)c1
